ChEMBL document CHEMBL5532703, “A new class of 7-deazaguanine agents targeting autoimmune diseases: dramatic reduction of synovial fibroblast IL-6 production from human rheumatoid arthritis patients and improved performance against murine experimental autoimmune encephalomyelitis” (RSC Med Chem, 2024)
Active and inactive are the calls of the source. The calls are words filed in the database; no cut-off is given here.

Experiments:
Synovial fibroblasts [1] = assay: Anti-inflammatory activity in human Synovial fibroblasts derived from rheumatoid arthritis patient assessed as reduction in TNF-alpha induced IL-6 production at 200 uM measured after 72 hrs by ELISA; type: functional, cell-based
Outline: (§1)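 Synovial fibroblasts came from collagenase-digested (1 mg/mL, 4 h, 37 °C) RA patient biopsies, grown in RPMI-1640 with 10% FCS and used at passages 3–8. Cultures were stimulated with TNFα (10 ng/mL) while exposed to compound, with medium and compound renewed at 24 h. Supernatants were collected at 72 h for IL-6 ELISA, relative to a 4% DMSO/PBS vehicle control.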

Mus musculus [2] = assay: Anti-inflammatory activity in complete Freund's adjuvant/MOG (35 to 55 residues)/pertussis toxin-induced experimental autoimmune encephalomyelitis C57BL/6 mouse model assessed as decrease in disease progression at 9 mg/kg,ip administration observed after 3 days; type: functional, organism-based; settings: time 3.0 day
Outline: (§2)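 Female C57BL/6 mice, 10–12 weeks old and about 20 g, with EAE induced by s.c. CFA/MOG plus i.p. pertussis toxin on days 0 and 2. Mice entered the study at clinical score 1.5–2, which was day 0, and were randomised. Each received 200 µL i.p. daily for 7 days of 4 mM compound (equimolar dosing) in 4% DMSO/PBS, made fresh. Vehicle controls were used, n = 4–5, with clinical scores recorded daily post treatment.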

Mus musculus [3] = assay: Anti-inflammatory activity in complete Freund's adjuvant/MOG (35 to 55 residues)/pertussis toxin-induced experimental autoimmune encephalomyelitis C57BL/6 mouse model assessed as decrease in disease progression at 9 mg/kg,ip administration observed after 7 days; type: functional, organism-based; settings: time 7.0 day; outline: as §2
Mus musculus [4] = assay: Anti-inflammatory activity in complete Freund's adjuvant/MOG (35 to 55 residues)/pertussis toxin-induced experimental autoimmune encephalomyelitis C57BL/6 mouse model assessed as decrease in disease progression at 16 mg/kg,ip administration observed after 2 days; type: functional, organism-based; settings: time 2.0 day; outline: as §2
Mus musculus [5] = assay: Anti-inflammatory activity in complete Freund's adjuvant/MOG (35 to 55 residues)/pertussis toxin-induced experimental autoimmune encephalomyelitis C57BL/6 mouse model assessed as decrease in disease progression at ip administration observed after 4 days; type: functional, organism-based; settings: time 4.0 day
Outline: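 EAE in female C57BL/6 mice, induced with CFA/MOG s.c. and pertussis toxin i.p. Mice were enrolled at clinical score 1.5–2 and randomised, then dosed i.p. daily with compound diluted to 4 mM in 4% DMSO/PBS, 200 µL per mouse. This was a 4-day study, n = 5, with 4% DMSO/PBS vehicle controls. Clinical score was tracked daily after treatment started.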

Synovial fibroblasts [6] = assay: Anti-inflammatory activity in human Synovial fibroblasts derived from rheumatoid arthritis patient assessed as reduction in TNF-alpha induced IL-6 production measured after 72 hrs by ELISA; type: functional, cell-based; outline: as §1
Mus musculus [7] = assay: Anti-inflammatory activity in complete Freund's adjuvant/MOG (35 to 55 residues)/pertussis toxin-induced experimental autoimmune encephalomyelitis C57BL/6 mouse model assessed as decrease in disease progression at 15 mg/kg,ip administration observed after 1 day; type: functional, organism-based; outline: as §2
Mus musculus [8] = assay: Anti-inflammatory activity in complete Freund's adjuvant/MOG (35 to 55 residues)/pertussis toxin-induced experimental autoimmune encephalomyelitis C57BL/6 mouse model assessed as decrease in disease progression at 15 mg/kg,ip administration observed after 3 days; type: functional, organism-based; settings: time 3.0 day; outline: as §2
Mus musculus [9] = assay: Anti-inflammatory activity in complete Freund's adjuvant/MOG (35 to 55 residues)/pertussis toxin-induced experimental autoimmune encephalomyelitis C57BL/6 mouse model assessed as decrease in disease progression at 15 mg/kg,ip administration observed after 7 days; type: functional, organism-based; settings: time 7.0 day; outline: as §2
Mus musculus [10] = assay: Anti-inflammatory activity in complete Freund's adjuvant/MOG (35 to 55 residues)/pertussis toxin-induced experimental autoimmune encephalomyelitis C57BL/6 mouse model assessed as decrease in disease progression at 16 mg/kg,ip administration observed after 1 day; type: functional, organism-based; outline: as §2

C[C@H](CCNCc1c[nH]c2nc(N)[nH]c(=O)c12)c1ccccc1
Activity (Synovial fibroblasts [1]): inactive

CC(CCNCc1c[nH]c2nc(N)[nH]c(=O)c12)c1ccccc1 (stereo unspecified)
Activity (Synovial fibroblasts [1]): Active

Nc1nc2[nH]cc(CNCCCc3ccsc3)c2c(=O)[nH]1
Activity (Synovial fibroblasts [1]): Active

CO/N=C/c1c[nH]c2nc(N)[nH]c(=O)c12
Activity (Synovial fibroblasts [1]): Active | Activity (Mus musculus [2]): Active | Activity (Mus musculus [3]): inactive

CC(C)(CCNCc1c[nH]c2nc(N)[nH]c(=O)c12)c1ccccc1
Activity (Synovial fibroblasts [1]): Active | Activity (Mus musculus [4]): Active

Nc1nc2[nH]cc(CNCC[C@H](O)c3ccccc3)c2c(=O)[nH]1
Activity (Synovial fibroblasts [1]): Active

Nc1nc2[nH]cc(/C=N/OCc3ccccc3)c2c(=O)[nH]1
Activity (Synovial fibroblasts [1]): Active

Nc1nc2[nH]cc(CNCC[C@@H](O)c3ccccc3)c2c(=O)[nH]1
Activity (Synovial fibroblasts [1]): Active

Nc1nc2[nH]cc(/C=N/O)c2c(=O)[nH]1
Activity (Synovial fibroblasts [1]): Active | Activity (Mus musculus [3]): Active

Nc1nc2[nH]cc(CNCCC3(c4ccccc4)SCCS3)c2c(=O)[nH]1
Activity (Synovial fibroblasts [1]): inactive

CCC(CC)(CCNCc1c[nH]c2nc(N)[nH]c(=O)c12)c1ccccc1
Activity (Synovial fibroblasts [1]): Active

Nc1nc2[nH]cc(CNOCCc3ccccc3)c2c(=O)[nH]1
Activity (Synovial fibroblasts [1]): Active | Activity (Mus musculus [5]): Active

Nc1nc2[nH]cc(CNCCC(c3ccccc3)c3ccccc3)c2c(=O)[nH]1
Activity (Synovial fibroblasts [1]): Active

Nc1nc2[nH]cc(CNCCNc3ccccc3)c2c(=O)[nH]1
Activity (Synovial fibroblasts [1]): Active

Nc1nc2[nH]cc(CNCCC3(c4ccccc4)CC3)c2c(=O)[nH]1
Activity (Synovial fibroblasts [1]): Active

Nc1nc2[nH]cc(CNCCCc3ccccc3)c2c(=O)[nH]1
Activity (Synovial fibroblasts [6]): Dose-Dependent Effect | Activity (Mus musculus [7]): Active | Activity (Mus musculus [8]): Active | Activity (Mus musculus [9]): Active

Nc1nc2[nH]cc(CNCCC(=O)c3ccccc3)c2c(=O)[nH]1
Activity (Synovial fibroblasts [1]): Active | Activity (Mus musculus [10]): Active
